Assay [1] deals with M^pro. The settings on record: read-out: IC50 of M^pro inhibition; cited from earlier work.
The subject of assay [2] is C. elegans. The settings on record: cited from earlier work.
The nature of assay [3]: DPPH radical scavenging activity. The settings on record: 37 °C, 30 min, 517 nm. The essentials: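 Tea leaf solvent-extract fractions (petroleum ether, ethyl acetate, methanol, dichloromethane, methanol-water), each tested at several concentrations. Samples mixed 1:1 with 200 μM DPPH in ethanol, incubated 30 min at 37 °C, A517 read. Scavenging % = (1 − [(A_sample − A_blank)/A_control]) × 100, with control = water plus DPPH and blank = sample plus ethanol. Run three times.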

The target of assay [4] is T1, SARS-CoV-2 M^pro (Severe acute respiratory syndrome coronavirus 2, UniProt P0DTD1). The settings on record: read-out: IC50 of M^pro inhibition; beyotime enhanced inhibition kit; cited from earlier work.
Assay [5] deals with T1, SARS-CoV-2 M^pro. As to the kind of experiment: Surface plasmon resonance. The assay is classed as binding.

As for `O=c1c2ccccc2[se]n1-c1ccccc1` [ebselen], the IC50 in assay [1] was 0.04 ± 0.004 µM.

Consider Zijuanin F, for which the “extension of lifespan of C. elegans” value in assay [2] is given as 56.0%.

Consider `O=C1O[C@H]([C@@H](O)CO)C(O)=C1O` [VC], for which the “IC50 of DPPH free radical scavenging” value in assay [3] is 1.14 µg/mL.

Regarding `CC(C)(O)C1Cc2cc(/C=C3\OC(=O)C(c4cc5c(cc4O)OC(C)(C)C(O)C5)=C3O)ccc2O1` (centres unmarked) [aspulvinone M], the IC50 in assay [4] is 9.4 ± 0.6 µM.

In turn, `Oc1cc(O)c2c(c1)O[C@H](c1ccc(O)c(O)c1)[C@H](O)C2` [EC, (−)-epicatechin] had a Kd in assay [5] of 23.9 µM.

Consider aspulvinone R, for which the IC50 in assay [4] is 7.7 ± 0.6 µM.

For `CC(C)=CCc1cc(/C=C2\OC(=O)C(c3cc4c(cc3O)OC(C)(C)CC4)=C2O)ccc1O` [aspulvinone D], the IC50 in assay [4] is 10.3 ± 0.6 µM.

As for Zijuanin E, the “extension of lifespan of C. elegans” value in assay [2] is recorded as 67.2%.

The values above are taken from article PMC9652097 (Computers in Biology and Medicine, 2022).
